Measurements as given in ChEMBL document CHEMBL1821673, “Development of β-amino alcohol derivatives that inhibit Toll-like receptor 4 mediated inflammatory response as potential antiseptics” (J Med Chem, 2011).
Active and inactive are the calls of the source. The calls are words filed in the database; no cut-off is given here.

Assays:
[1] = molecular target: Serine/threonine-protein kinase pim-1 (Homo sapiens) (UniProt P11309); experiment: Inhibition of PIM1 at 28 uM by luciferase fragment complementation assay
Chain of Serine/threonine-protein kinase pim-1 (Homo sapiens) (P11309 whole entry, looked up, the tested form may be a part): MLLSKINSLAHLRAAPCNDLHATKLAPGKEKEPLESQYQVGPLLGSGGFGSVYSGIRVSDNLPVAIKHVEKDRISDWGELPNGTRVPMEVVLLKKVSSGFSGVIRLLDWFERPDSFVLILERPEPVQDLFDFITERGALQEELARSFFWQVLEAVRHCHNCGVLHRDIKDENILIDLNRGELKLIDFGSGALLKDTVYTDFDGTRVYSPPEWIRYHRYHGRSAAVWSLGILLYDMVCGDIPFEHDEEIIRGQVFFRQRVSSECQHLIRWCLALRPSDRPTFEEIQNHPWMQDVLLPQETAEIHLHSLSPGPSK

Cytochrome P450 2C9 = Cytochrome P450 2C9 (Homo sapiens, UniProt P11712); experiment: Inhibition of CYP2C9 in human liver microsomes using diclofenac as probe; assay type: ADME, Microsome
Chain of Cytochrome P450 2C9 (P11712 whole entry): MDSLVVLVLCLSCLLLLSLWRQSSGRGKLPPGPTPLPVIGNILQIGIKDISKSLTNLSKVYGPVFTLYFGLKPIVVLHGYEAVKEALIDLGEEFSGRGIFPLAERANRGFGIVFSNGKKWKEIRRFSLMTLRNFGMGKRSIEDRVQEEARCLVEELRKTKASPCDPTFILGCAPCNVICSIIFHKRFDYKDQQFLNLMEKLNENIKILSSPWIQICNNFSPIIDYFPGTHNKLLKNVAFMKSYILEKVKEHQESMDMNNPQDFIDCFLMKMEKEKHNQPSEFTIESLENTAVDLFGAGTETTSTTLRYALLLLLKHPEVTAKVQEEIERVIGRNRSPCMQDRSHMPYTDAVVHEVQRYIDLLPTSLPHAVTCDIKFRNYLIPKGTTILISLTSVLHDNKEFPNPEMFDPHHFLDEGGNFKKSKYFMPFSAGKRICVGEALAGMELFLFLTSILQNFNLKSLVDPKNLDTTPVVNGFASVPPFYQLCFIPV

Toll-like receptor 4 [2] = molecular target: T1, Toll-like receptor 4 (Homo sapiens, UniProt O00206); experiment: Inhibition of LPS-induced TLR4 activation in human whole blood assessed as reduction in plasma IL-8 level at 250 uM preincubated for 5 to 10 mins
T1 sequence (O00206 whole entry): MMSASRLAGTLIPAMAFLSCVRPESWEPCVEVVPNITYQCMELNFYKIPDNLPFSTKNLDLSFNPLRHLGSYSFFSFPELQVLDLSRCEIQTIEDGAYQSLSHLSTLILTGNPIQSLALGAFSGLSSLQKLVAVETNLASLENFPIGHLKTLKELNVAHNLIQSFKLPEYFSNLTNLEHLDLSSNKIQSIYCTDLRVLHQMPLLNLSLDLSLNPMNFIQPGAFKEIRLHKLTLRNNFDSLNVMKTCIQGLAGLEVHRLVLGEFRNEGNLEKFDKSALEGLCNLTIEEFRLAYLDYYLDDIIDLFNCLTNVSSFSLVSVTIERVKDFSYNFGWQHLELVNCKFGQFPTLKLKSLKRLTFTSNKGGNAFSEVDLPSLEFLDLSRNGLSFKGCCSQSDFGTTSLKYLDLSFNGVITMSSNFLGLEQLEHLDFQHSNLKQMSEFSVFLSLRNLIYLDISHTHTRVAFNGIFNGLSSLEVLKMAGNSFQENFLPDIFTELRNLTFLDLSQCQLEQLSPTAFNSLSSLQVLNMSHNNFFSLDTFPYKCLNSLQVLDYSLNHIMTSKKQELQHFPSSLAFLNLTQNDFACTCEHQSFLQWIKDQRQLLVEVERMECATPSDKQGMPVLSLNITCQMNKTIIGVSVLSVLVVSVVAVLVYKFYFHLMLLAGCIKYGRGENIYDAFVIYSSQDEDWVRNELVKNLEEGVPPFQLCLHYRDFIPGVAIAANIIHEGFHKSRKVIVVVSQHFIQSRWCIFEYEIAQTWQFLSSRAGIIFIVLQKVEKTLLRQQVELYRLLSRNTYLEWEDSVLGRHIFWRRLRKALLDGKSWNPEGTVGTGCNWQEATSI
In short: (§1)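 Fresh human blood anticoagulated with lepirudin, preincubated with compound 5–10 min at 37 °C, then stimulated with 100 ng/mL ultrapure E. coli 0111:B4 LPS, rotating 2 h at 37 °C. Stopped with EDTA 10 mM final; plasma TNF-α, IL-8 and IL-6 measured by singleplex Bio-plex, expressed as % of LPS without inhibitor. n = 3 or 9, paired two-sided t-test.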

[3] = molecular target: Mitogen-activated protein kinase 1 (Homo sapiens) (UniProt P28482); experiment: Inhibition of MAPK1 at 28 uM by luciferase fragment complementation assay
Liver [4] = experiment: Intrinsic clearance in human liver S9 fractions at 1 uM after 60 mins by LC-MS/MS analysis; assay type: ADME, subcellular, S9 fraction; settings: s9, 1 h
In short: (§2)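 1 µM in <0.25% DMSO, 37 °C, pooled rat or human S9 at 1 mg/mL, with 1 mM each of NADPH, UDPGA, PAPS and GSH. Sampled at 0, 10, 20, 30 and 60 min; peak-area ratio to internal standard by LC-MS/MS without a standard curve. CLint = k/P.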

Liver [5] = experiment: Intrinsic clearance in rat liver S9 fractions at 1 uM after 60 mins by LC-MS/MS analysis; assay type: ADME, subcellular, S9 fraction; settings: s9, 1 h; in short: as §2
[6] = molecular target: Discoidin domain-containing receptor 2 (Homo sapiens) (UniProt Q16832); experiment: Inhibition of DDR2 at 28 uM by luciferase fragment complementation assay
Toll-like receptor 4 [7] = molecular target: T1, Toll-like receptor 4; experiment: Inhibition of LPS-induced TLR4 activation in human whole blood assessed as inhibition of TNFalpha release at 250 uM preincubated for 5 to 10 mins; in short: as §1
Toll-like receptor 4 [8] = molecular target: T1, Toll-like receptor 4; experiment: Inhibition of LPS-induced TLR4 activation in human whole blood assessed as inhibition of IL-8 release preincubated for 5 to 10 mins; in short: as §1
Toll-like receptor 4 [9] = molecular target: T1, Toll-like receptor 4; experiment: Inhibition of LPS-induced TLR4 activation in human whole blood assessed as inhibition of TNFalpha release preincubated for 5 to 10 mins; in short: as §1
[10] = molecular target: RAC-alpha serine/threonine-protein kinase (Homo sapiens) (UniProt P31749); experiment: Inhibition of AKT1 at 28 uM by luciferase fragment complementation assay
Cytochrome P450 2D6 = Cytochrome P450 2D6 (Homo sapiens, UniProt P10635); experiment: Inhibition of CYP2D6 in human liver microsomes using bufuralol as probe; assay type: ADME, Microsome
[11] = Octanol/water distribution coefficient, log D of the compound at pH 7.4; assay type: physicochemical
In short: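 Octanol/water distribution measured at pH 7.4.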

MDCK = experiment: Permeability across apical to basolateral side of MDCK cells expressing MDR1 at 5 uM; assay type: ADME, cell-based, Canis lupus familiaris; settings: dog
In short: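 MDR1-MDCK monolayer; transport measured in apical-to-basolateral and basolateral-to-apical directions at 5 µM.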

[12] = molecular target: Proto-oncogene tyrosine-protein kinase Src (Homo sapiens) (UniProt P12931); experiment: Inhibition of SRC at 28 uM by luciferase fragment complementation assay
Chain of Proto-oncogene tyrosine-protein kinase Src (Homo sapiens) (P12931 2-536 limits assumed): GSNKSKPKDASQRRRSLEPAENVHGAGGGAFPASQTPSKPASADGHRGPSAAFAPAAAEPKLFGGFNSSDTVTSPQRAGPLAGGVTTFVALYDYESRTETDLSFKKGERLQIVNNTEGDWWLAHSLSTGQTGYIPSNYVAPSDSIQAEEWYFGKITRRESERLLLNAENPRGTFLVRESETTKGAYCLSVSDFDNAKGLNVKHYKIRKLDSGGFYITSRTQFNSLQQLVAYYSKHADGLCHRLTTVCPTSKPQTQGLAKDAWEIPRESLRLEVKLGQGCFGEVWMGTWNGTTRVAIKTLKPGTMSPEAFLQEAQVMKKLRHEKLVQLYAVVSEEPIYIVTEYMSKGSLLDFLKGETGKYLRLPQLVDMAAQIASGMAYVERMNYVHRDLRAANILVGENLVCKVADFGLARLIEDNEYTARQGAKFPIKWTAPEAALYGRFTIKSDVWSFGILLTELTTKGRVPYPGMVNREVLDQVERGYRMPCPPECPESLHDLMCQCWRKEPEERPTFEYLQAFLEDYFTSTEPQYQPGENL

Blood = experiment: Cytotoxicity against human whole blood assessed as hemolysis at 1 mM; assay type: tissue-based; settings: 1000 µM
In short: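 Human whole blood anticoagulated with lepirudin, exposed to compound at up to 1 mM; hemolysis checked.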

[13] = molecular target: Hepatocyte growth factor receptor (Homo sapiens) (UniProt P08581); experiment: Inhibition of MET at 28 uM by luciferase fragment complementation assay
Toll-like receptor 4 [14] = molecular target: T1, Toll-like receptor 4; experiment: Inhibition of LPS-induced TLR4 activation in human whole blood assessed as inhibition of IL-6 release at 500 uM preincubated for 5 to 10 mins; in short: as §1
[15] = molecular target: Serine/threonine-protein kinase PLK4 (Homo sapiens) (UniProt O00444); experiment: Inhibition of PLK4 at 28 uM by luciferase fragment complementation assay
[16] = molecular target: Protein kinase C gamma type (Homo sapiens) (UniProt P05129); experiment: Inhibition of PKCgamma at 28 uM by luciferase fragment complementation assay
Liver microsomes = experiment: Intrinsic clearance in human liver microsomes at 1 uM after 60 mins by LC-MS/MS analysis; assay type: ADME, Microsome; settings: 1 h
In short: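 1 µM in <0.25% DMSO, 37 °C, human liver microsomes 0.5 mg/mL protein, started with cofactors. Time points 0, 10, 20, 30 and 60 min; NADPH addition confirmed by fluorimetry. LC-MS/MS peak-area ratio to internal standard; CLint = k/P.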

[17] = molecular target: Serine/threonine-protein kinase PAK 1 (Homo sapiens) (UniProt Q13153); experiment: Inhibition of PAK1 at 28 uM by luciferase fragment complementation assay
Chain of Serine/threonine-protein kinase PAK 1 (Homo sapiens) (Q13153 whole entry, the tested form may be a part): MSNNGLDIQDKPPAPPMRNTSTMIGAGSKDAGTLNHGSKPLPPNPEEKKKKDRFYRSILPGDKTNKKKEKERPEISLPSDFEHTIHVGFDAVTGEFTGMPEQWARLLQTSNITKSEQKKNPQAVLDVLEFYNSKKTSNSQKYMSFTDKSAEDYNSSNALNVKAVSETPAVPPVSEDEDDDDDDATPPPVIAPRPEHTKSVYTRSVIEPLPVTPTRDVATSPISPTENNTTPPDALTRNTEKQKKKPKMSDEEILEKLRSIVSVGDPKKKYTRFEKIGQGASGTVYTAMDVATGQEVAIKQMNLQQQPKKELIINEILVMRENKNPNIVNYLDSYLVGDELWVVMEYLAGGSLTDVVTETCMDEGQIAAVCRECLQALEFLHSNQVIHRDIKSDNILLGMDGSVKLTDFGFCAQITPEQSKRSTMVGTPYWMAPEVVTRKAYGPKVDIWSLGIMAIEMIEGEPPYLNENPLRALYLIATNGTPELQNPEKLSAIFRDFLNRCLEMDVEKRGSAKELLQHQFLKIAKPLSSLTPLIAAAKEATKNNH

[18] = molecular target: Platelet-derived growth factor receptor beta (Homo sapiens) (UniProt P09619); experiment: Inhibition of PDGFRB at 28 uM by luciferase fragment complementation assay
Chain of Platelet-derived growth factor receptor beta (Homo sapiens) (P09619 whole entry, the tested form may be a part): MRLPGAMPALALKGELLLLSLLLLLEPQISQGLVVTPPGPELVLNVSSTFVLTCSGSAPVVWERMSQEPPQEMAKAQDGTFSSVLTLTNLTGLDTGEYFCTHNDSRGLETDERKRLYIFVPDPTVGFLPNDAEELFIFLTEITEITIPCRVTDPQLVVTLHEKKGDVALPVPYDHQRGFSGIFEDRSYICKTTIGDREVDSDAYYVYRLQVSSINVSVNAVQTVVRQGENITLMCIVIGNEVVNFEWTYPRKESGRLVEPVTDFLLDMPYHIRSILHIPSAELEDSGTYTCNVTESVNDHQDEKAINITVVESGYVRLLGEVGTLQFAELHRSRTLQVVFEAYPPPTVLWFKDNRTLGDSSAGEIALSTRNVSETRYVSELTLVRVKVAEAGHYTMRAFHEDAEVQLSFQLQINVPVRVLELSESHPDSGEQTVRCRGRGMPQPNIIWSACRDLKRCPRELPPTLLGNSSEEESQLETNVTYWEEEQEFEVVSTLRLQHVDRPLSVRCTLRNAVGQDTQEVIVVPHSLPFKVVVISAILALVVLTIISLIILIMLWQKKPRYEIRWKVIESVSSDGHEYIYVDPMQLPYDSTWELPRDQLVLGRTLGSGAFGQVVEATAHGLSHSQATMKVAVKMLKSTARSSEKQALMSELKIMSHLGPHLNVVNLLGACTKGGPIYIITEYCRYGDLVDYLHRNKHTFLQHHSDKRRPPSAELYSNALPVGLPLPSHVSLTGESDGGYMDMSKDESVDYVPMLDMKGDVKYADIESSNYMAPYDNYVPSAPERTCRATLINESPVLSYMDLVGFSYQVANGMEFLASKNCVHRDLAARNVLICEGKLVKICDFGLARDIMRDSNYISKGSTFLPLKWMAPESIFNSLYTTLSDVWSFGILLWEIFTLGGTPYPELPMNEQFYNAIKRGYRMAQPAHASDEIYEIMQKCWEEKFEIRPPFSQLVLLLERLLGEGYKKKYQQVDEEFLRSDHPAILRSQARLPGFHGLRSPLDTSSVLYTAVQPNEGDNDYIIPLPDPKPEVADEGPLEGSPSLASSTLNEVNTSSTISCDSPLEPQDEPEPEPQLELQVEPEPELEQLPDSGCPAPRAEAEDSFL

Cytochrome P450 2C19 = Cytochrome P450 2C19 (Homo sapiens, UniProt P33261); experiment: Inhibition of CYP2C19 in human liver microsomes using S-mephenytoin as probe; assay type: ADME, Microsome
Chain of Cytochrome P450 2C19 (P33261 whole entry): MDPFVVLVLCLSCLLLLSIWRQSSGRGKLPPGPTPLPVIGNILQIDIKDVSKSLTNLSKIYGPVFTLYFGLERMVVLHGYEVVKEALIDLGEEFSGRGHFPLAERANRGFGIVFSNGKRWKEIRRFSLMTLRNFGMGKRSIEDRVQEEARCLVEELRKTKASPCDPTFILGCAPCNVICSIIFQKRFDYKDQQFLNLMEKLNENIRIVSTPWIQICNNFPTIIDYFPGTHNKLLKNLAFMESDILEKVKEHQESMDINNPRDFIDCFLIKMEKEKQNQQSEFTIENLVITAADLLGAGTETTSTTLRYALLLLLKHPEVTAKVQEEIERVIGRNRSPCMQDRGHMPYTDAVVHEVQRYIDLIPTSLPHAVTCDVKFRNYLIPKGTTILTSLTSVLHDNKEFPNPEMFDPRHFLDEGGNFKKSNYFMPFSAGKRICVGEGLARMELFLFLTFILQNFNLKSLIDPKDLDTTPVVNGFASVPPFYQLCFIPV

Toll-like receptor 4 [19] = molecular target: T1, Toll-like receptor 4; experiment: Inhibition of LPS-induced TLR4 activation in human whole blood assessed as reduction in plasma TNFalpha level at 250 uM preincubated for 5 to 10 mins; in short: as §1

- inhibition [1]: ≤ 27%
- IC50 (Cytochrome P450 2C9): 43 µM
- inhibition (Toll-like receptor 4 [2]): 65%
- inhibition [3]: ≤ 27%
- CL (Liver [4]): 300 µL/min/mg
- CL (Liver [5]): > 350 µL/min/mg
- inhibition [6]: ≤ 27%
- inhibition (Toll-like receptor 4 [7]): Active
- IC50 (Toll-like receptor 4 [8]): 111 µM
- inhibition (Toll-like receptor 4 [8]): Dose-dependent effect
- IC50 (Toll-like receptor 4 [9]): 316 µM
- inhibition (Toll-like receptor 4 [9]): Dose-dependent effect
- inhibition [10]: ≤ 27%
- IC50 (Cytochrome P450 2D6): 32 µM
- logD [11]: 3.36
- permeability (MDCK): permeable
- inhibition [12]: ≤ 27%
- inhibition [13]: ≤ 27%
- inhibition (Toll-like receptor 4 [14]): Active
- inhibition [15]: ≤ 27%
- inhibition [16]: ≤ 27%
- CL (Liver microsomes): > 700 µL/min/mg
- inhibition [17]: ≤ 27%
- inhibition [18]: ≤ 27%
- IC50 (Cytochrome P450 2C19): 20 µM
- inhibition (Toll-like receptor 4 [19]): 43%
Structure (SMILES): CCOc1ccc(OCC(O)CN(C)Cc2c(C)nn(Cc3ccccc3Cl)c2C)cc1 (racemic)
- Activity (Blood): Non-toxic
